Ki data for 14 compounds are collected here from ChEMBL document CHEMBL1144412, “High affinity central benzodiazepine receptor ligands: synthesis and biological evaluation of a series of phenyltriazolobenzotriazindione derivatives” (J Med Chem, 2005).

The target of experiment [1] is GABA-A receptor; anion channel. Kind of experiment: Displacement of [3H]flumazenil from bovine benzodiazepine receptor GABA-A channel of brain membranes. Also noted: species or system Bos taurus. For orientation: In a radioligand displacement assay an active substance lowers the binding of a labelled ligand.
For experiment [2], the target named is GABA A receptor alpha-5/beta-3/gamma-2 (Rattus norvegicus, UniProt P18508+P19969+P63079). Kind of experiment: Displacement of [3H]flumazenil from rat GABA-A Gamma-aminobutyric acid A receptor alpha-5-beta-3-gamma-2 expressed in HEK293 cells. The class given is cell-based. Summed up:
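HEK293 cells stably expressing each rat subtype, grown in DMEM/F-12 with 10% FBS at 37 °C, 5% CO2. Harvested cells were homogenized in 10 mM potassium phosphate pH 7.4 and spun at 48 000g for 30 min at 4 °C. Pellets were washed and resuspended with 100 mM KCl. Incubated with [3H]flumazenil 1-2 nM and compound 10-9-10-5 M for 1 h at 4 °C. […] Ki from three determinations.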

Experiment [3] has as its target GABA-A receptor; alpha-1/beta-2/gamma-2 (Rattus norvegicus, UniProt P18508+P62813+P63138). Kind of experiment: Displacement of [3H]flumazenil from rat GABA-A Gamma-aminobutyric acid A receptor alpha-1-beta-2-gamma-2 expressed in HEK293 cells. It is filed as cell-based. In a few lines: (§1)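 HEK293 cells stably expressing each rat subtype, grown in DMEM/F-12 with 10% FBS at 37 °C, 5% CO2. Harvested cells were homogenized in 10 mM potassium phosphate pH 7.4 and spun at 48 000g for 30 min at 4 °C. Pellets were washed and resuspended with 100 mM KCl. Ki from three determinations.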

The target of experiment [4] is GABA A receptor alpha-2/beta-2/gamma-2 (Rattus norvegicus, UniProt P18508+P23576+P63138). Kind of experiment: Displacement of [3H]flumazenil from rat GABA-A Gamma-aminobutyric acid A receptor alpha-2-beta-2-gamma-2 expressed in HEK293 cells. The class given is cell-based. Summed up:
as §1

GABA-A receptor; alpha-1/beta-2/gamma-2, sequence (P18508 whole entry): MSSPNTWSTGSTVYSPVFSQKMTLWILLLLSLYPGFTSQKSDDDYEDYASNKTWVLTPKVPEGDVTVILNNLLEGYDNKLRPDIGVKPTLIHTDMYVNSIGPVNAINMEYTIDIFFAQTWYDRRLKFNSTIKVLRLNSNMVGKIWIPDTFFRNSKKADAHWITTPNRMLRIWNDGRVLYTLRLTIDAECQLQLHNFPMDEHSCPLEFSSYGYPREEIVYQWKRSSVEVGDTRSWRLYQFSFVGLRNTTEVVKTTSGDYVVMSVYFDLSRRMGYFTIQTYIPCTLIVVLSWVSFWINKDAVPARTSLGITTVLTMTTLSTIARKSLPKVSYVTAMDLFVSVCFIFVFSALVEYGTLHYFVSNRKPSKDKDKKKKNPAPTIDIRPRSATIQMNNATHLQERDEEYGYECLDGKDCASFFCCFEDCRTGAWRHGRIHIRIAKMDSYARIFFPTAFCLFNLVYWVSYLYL
GABA-A receptor; alpha-1/beta-2/gamma-2, sequence (P62813 whole entry): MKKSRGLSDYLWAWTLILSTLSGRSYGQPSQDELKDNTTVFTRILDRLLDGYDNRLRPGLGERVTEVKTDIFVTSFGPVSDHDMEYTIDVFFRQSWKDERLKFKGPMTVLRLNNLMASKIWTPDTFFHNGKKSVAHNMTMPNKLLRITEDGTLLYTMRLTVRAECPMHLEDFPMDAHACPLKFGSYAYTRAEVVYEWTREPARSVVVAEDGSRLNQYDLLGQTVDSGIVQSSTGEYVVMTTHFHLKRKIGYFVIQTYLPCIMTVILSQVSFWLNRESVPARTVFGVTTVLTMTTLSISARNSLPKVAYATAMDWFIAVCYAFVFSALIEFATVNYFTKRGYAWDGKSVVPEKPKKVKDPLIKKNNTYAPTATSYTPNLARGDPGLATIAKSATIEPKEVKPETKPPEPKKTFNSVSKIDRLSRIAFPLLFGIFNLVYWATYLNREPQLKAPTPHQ
GABA-A receptor; alpha-1/beta-2/gamma-2, sequence (P63138 whole entry): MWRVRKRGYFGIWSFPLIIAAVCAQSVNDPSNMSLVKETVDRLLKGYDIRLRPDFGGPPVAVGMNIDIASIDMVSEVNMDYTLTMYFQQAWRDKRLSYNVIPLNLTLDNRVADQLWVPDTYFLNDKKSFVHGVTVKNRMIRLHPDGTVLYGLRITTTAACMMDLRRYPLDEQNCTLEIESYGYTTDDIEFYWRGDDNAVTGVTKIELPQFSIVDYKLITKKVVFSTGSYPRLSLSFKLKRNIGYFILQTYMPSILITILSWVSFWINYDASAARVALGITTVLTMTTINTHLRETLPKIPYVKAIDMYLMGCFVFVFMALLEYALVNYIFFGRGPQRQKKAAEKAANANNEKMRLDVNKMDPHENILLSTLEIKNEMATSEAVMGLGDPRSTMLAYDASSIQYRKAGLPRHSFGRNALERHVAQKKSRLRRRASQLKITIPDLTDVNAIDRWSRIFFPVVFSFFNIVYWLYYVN
GABA A receptor alpha-5/beta-3/gamma-2, sequence (P18508 whole entry): as the sequence (P18508 whole entry) above
GABA A receptor alpha-5/beta-3/gamma-2, sequence (P19969 whole entry): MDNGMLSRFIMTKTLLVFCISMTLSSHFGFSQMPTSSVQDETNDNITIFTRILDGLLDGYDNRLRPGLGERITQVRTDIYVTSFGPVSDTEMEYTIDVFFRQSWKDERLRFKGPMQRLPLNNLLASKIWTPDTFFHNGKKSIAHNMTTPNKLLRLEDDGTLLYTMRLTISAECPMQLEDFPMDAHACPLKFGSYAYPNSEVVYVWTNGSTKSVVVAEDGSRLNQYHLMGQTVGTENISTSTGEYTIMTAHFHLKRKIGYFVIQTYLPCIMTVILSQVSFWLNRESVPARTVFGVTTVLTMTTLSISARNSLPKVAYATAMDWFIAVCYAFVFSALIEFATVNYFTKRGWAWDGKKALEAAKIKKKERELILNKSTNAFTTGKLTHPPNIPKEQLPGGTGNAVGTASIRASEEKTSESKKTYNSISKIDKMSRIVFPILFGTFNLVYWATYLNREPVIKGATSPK
GABA A receptor alpha-5/beta-3/gamma-2, sequence (P63079 whole entry): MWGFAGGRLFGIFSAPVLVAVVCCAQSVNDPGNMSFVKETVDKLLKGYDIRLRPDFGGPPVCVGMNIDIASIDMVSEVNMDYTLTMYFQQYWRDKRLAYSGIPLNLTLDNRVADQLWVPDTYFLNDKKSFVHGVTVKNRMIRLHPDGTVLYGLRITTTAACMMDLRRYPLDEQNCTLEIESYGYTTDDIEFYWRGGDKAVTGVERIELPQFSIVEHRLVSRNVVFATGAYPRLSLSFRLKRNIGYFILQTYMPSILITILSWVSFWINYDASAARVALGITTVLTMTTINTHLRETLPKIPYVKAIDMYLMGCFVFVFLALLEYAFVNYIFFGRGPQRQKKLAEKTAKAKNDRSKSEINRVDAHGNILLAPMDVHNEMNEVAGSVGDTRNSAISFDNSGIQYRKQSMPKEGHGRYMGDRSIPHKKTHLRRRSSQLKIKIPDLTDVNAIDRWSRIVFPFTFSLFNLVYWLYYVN
GABA A receptor alpha-2/beta-2/gamma-2, sequence (P18508 whole entry): as the sequence (P18508 whole entry) above
GABA A receptor alpha-2/beta-2/gamma-2, sequence (P23576 whole entry): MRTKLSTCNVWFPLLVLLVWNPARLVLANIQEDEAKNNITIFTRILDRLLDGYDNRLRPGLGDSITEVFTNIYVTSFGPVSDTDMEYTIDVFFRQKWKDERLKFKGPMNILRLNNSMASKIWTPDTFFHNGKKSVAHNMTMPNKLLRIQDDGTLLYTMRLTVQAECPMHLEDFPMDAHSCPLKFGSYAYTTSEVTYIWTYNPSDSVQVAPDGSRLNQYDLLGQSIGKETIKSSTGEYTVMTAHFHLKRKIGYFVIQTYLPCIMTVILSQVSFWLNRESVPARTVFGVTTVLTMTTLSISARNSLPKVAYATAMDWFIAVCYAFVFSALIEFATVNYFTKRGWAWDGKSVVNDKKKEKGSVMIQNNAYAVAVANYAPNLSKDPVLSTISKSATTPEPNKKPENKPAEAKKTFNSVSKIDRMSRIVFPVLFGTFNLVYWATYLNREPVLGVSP
GABA A receptor alpha-2/beta-2/gamma-2, sequence (P63138 whole entry): as the sequence (P63138 whole entry) above

What is called Ki is the dissociation constant of the complex between target and ligand, obtained from inhibition or displacement. A low value points to a stronger hold on the target. Regarding `Cc1ccc(-c2nn3c(=O)[nH]c4ccccc4n3c2=O)cc1`, the Ki in experiment [1] is 616 nM. With `COc1ccc(-c2nn3c(=O)[nH]c4ccc(Cl)cc4n3c2=O)cc1`, the Ki stood at 7.57 nM in experiment [2], 1.82 nM in experiment [3], 6 nM in experiment [1] and 18 nM in experiment [4]. In experiment [1], `O=c1[nH]c2ccc(Cl)cc2n2c(=O)c(-c3ccc(F)cc3)nn12` displayed a Ki of 56 nM. Compound `O=c1[nH]c2ccccc2n2c(=O)c(-c3ccc(F)cc3)nn12` yielded a Ki in experiment [1] of 54 nM.

With `COc1ccc(-c2nn3c(=O)[nH]c4ccccc4n3c2=O)cc1`, the Ki is 17.2 nM in experiment [2], 3.76 nM in experiment [3], 11 nM in experiment [1] and 14.3 nM in experiment [4]. For `O=c1[nH]c2ccccc2n2c(=O)c(-c3ccccc3)nn12`, in that order: 24.1 nM, 9.14 nM, 22 nM and 27.6 nM. As for `Cc1ccc(-c2nn3c(=O)[nH]c4ccc(Cl)cc4n3c2=O)cc1`, in experiment [1], the Ki stood at 185 nM. Still for that read-out and setting: in the case of `O=c1[nH]c2ccccc2n2c(=O)c(-c3ccc(Cl)cc3)nn12` it was 169 nM; in that of `O=c1[nH]c2ccccc2n2c(=O)c(-c3ccc(Br)cc3)nn12`, 224 nM; in that of `O=c1[nH]c2ccccc2n2c(=O)c(-c3ccccc3F)nn12`, greater than 10000 nM. Compound `COc1ccc(-c2nn3c(=O)[nH]c4ccccc4n3c2=O)cc1OC` had a Ki in experiment [1] greater than 10000 nM. Turning to `O=c1[nH]c2ccc(Cl)cc2n2c(=O)c(-c3ccc(Cl)cc3)nn12`, the Ki in experiment [1] was found to be 38 nM. Consider `O=c1[nH]c2ccc(Cl)cc2n2c(=O)c(-c3ccccc3)nn12`, for which the Ki came to 10.3 nM in experiment [2], 1.74 nM in experiment [3], 2.8 nM in experiment [1] and 13.9 nM in experiment [4]. Consider `O=C1CN=C(c2ccccc2Cl)c2cc([N+](=O)[O-])ccc2N1` [CLONAZEPAM], for which the affinity in experiment [1], expressed as Ki, was 0.85 nM.
